The list is not random: actives were taken first. Their share in the collection is about 2.4%.
APOBEC3G inh – inhibitors of human APOBEC3G DNA deaminase; recombinant A3G, ssDNA deamination FAM/TAMRA fluorescence; inhibition, % at 20 µM; hit rate 0.28% among 330,000;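 active = inhibition of at least 40% at 20 µM, with no more than 30% in the related APOBEC3A deaminase screen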
Target sequence (Q9HC16 whole entry, looked up): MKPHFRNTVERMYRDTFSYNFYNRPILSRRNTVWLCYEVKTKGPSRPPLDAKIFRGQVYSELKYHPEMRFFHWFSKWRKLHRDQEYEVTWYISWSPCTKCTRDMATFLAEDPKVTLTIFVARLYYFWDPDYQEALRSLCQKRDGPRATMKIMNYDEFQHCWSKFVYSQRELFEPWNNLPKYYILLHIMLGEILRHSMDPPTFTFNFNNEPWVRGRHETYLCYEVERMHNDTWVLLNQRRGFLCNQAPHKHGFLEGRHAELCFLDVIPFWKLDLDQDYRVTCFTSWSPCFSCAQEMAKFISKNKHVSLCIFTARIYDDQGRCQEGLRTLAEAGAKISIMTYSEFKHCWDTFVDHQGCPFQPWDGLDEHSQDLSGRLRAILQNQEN
APOBEC3A inh – inhibitors of human APOBEC3A DNA deaminase; P31941; recombinant A3A, FAM/TAMRA ssDNA deamination fluorescence; inhibition, % at 20 µM; hit rate 0.41% among 330,000; AID 493011;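 active = at least 40% inhibition at 20 µM here, with at most 30% in a related deaminase screen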
Target sequence (P31941 whole entry, looked up): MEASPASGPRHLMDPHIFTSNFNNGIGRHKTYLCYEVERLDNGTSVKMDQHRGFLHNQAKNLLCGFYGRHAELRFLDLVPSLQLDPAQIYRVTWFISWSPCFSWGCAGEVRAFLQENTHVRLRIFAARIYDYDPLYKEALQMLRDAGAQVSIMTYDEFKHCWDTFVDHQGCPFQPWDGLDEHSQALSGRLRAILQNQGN
HKDC1 inh – inhibitors of human hexokinase HKDC1. recombinant HKDC1, G6PDH/diaphorase resazurin coupled fluorescence. Q2TB90. inhibition, % at 20 µM. AID 493160. hit rate 0.16% among 340,000;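 active = inhibition above about 35% when tested at 20 µM, limit read from the data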
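Test system: Recombinant HKDC1 (HK5) hexokinase enzyme, produced in-house | Input: HKDC1 at 5 µg/mL | Buffer or medium: Tris pH 8.0 buffer with MgCl2, Tween-20, BSA, BME | Schedule: 90 min reaction incubation at room temperature, dark | Technique: Resazurin-to-resorufin fluorescence via G6PDH and diaphorase coupling, 525/613 nm | Controls: DMSO wells with and without enzyme mix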
PfM18AAP inh – PfM18AAP enzyme inhibition. AID 1822. inhibition, % at 7.35 µM. recombinant PfM18AAP, H-Glu-NHMec fluorogenic cleavage. hit rate 1.2% among 290,000;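 active = inhibition above the campaign mean inhibition over all tested compounds plus 3 SD, cut at about 28% in these data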
PfGluPho inh – PfG6PD (Plasmodium falciparum) enzyme inhibition | PfGluPho enzyme, NADPH resazurin-diaphorase fluorescence | inhibition, % at 20 µM | hit rate 0.78% among 350,000 | AID 504690;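 active = inhibition reaching at least a set limit at 20 µM in the primary screen, cut at about 59% in these data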
SUMO HTRF inh – blocks human SUMOylation mediated by UBC9; HTRF SUMOylation assay, SAE1/SAE2 + UBC9, in vitro; hit rate 0.36% among 290,000; AID 2006; inhibition, % at 35 µM; P63279; in the data active = inhibition above about 50%, passing the limit was not always enough
APOBEC3G confirm – confirmation of human APOBEC3G DNA deaminase inhibitors. shares compounds with APOBEC3G inh. hit rate 72% among 890. recombinant A3G ssDNA deaminase, UDG/FAM-TAMRA fluorescence. inhibition, % at 20 µM;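 active = inhibition reaching a set limit in any replicate at 20 µM, the limit being 80% of the first screen's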
UDG ctr A3G – counter-screen for APOBEC3G inhibitors: E. coli UDG. inhibition, % at 20 µM. UDG counterscreen, FAM/TAMRA oligo fluorescence. 710 tested, under 10 active. AID 504715. shares compounds with APOBEC3G inh;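 active = compounds giving 40% or more inhibition at 20 µM in any one of the three replicates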;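 also: inhibitors lower the FAM signal released by uracil excision and alkaline cleavage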
Large screens that a line does not name were inactive (follow-up assays come after a bar, where shown).

COCCNc1oc(/C=C/c2ccccc2OC)nc1S(=O)(=O)c1ccccc1	none (no result: SUMO HTRF inh)
COC(=O)c1ccc(NC(=O)c2ccc(NC(=O)c3ccco3)cc2)cc1	none
CC1(c2ccccc2)NC(=O)N(CC(=O)Nc2nc(-c3ccccn3)cs2)C1=O (stereo unspecified)	none (no result: PfM18AAP inh, SUMO HTRF inh)
CC(C)CC(NC(=O)C(NC(=O)OC(C)(C)C)C(C)C)C(=O)N1CCCC1C(N)=O (stereo unspecified)	none
COc1cccc(/C=N/Nc2c(Cl)cncc2Cl)c1O	none
Cc1cc(C)n(CCc2nc(-c3ccc(C)o3)cs2)n1	APOBEC3G inh 47 | APOBEC3G confirm 40
FC(F)(F)c1ccc2c(c1)n(Cc1ccccc1)c1[n+]2CCCCC1	none
C=CCn1c(-c2cccc(S(=O)(=O)N(CC)CC)c2)n[nH]c1=S	APOBEC3G inh 47 | APOBEC3G confirm 79 | UDG ctr A3G inactive
CC1CCc2c(sc(NC(=O)c3nc4ncccn4n3)c2C#N)C1 (stereo unspecified)	APOBEC3G inh 54 | APOBEC3G confirm 40 | UDG ctr A3G inactive
O=C(NCc1ccccn1)c1ccc(NS(=O)(=O)c2ccccc2)cc1	none
CC1CCCC(C)N1C(=O)CSc1nnc(NC(=O)Cc2cccs2)s1 (stereo unspecified)	none
C/C(=N\NC(=O)CNc1ccccc1Cl)C(C)(C)C	none
CCc1cccc(C)c1NC(=S)NCc1ccc2c(c1)cc(C)n2C	APOBEC3G inh 40 | APOBEC3G confirm inactive | UDG ctr A3G inactive
CC(Sc1ccc2nnc(-c3ccc(F)cc3)n2n1)C(=O)O (stereo unspecified)	APOBEC3G inh 42 | APOBEC3G confirm 52 | UDG ctr A3G inactive
Cc1cc(-c2n[nH]c(=S)n2/N=C/c2ccc(C)o2)n[nH]1	APOBEC3G inh 40 | APOBEC3G confirm 84 | UDG ctr A3G inactive
COc1ccc(-c2c(C#N)c(SCC(N)=O)nc3c2CCCC3)cc1	none
CCOc1ccc2nc(NC(=S)N(C)C)sc2c1	APOBEC3G inh 47 | APOBEC3G confirm 55 | UDG ctr A3G inactive
CC(=O)CSc1ccc(-c2nc3ccccc3[nH]2)cn1	none
COC(=O)c1c(NC(=O)c2ccc(C)cc2)csc1C	none
CCOCCCn1c(=NC(=O)c2cccnc2)c(C(=O)OCC)cc2c(=O)n3ccccc3nc21	APOBEC3G inh 65 | APOBEC3G confirm 58 | UDG ctr A3G inactive
Cc1ccc(C)n1-c1cc([N+](=O)[O-])ccc1-n1ccnc1	none
Oc1c(C(c2cccc(F)c2)N2CCN(Cc3ccccc3)CC2)sc2ncnn12 (stereo unspecified)	none
CCn1c(-c2ccc(C)cc2)n[nH]c1=S	APOBEC3G inh 51 | APOBEC3G confirm inactive
Cc1ccc(Cn2c(=S)[nH]c3ccc(N4CCOCC4)cc3c2=O)o1	APOBEC3G inh 59 | APOBEC3G confirm 76
CCCCn1c(-c2ccc([N+](=O)[O-])cc2)n[nH]c1=S	APOBEC3G inh 48 | APOBEC3G confirm 76 | UDG ctr A3G inactive
CC(CNCCCn1ccc(NC(=O)OCc2ccccc2)nc1=O)c1ccccc1 (stereo unspecified)	none (no result: APOBEC3G inh, APOBEC3A inh, PfM18AAP inh, SUMO HTRF inh)
CCn1c(CCCCc2n[nH]c(=S)n2CC)n[nH]c1=S	APOBEC3G inh 47 | APOBEC3G confirm 88 | UDG ctr A3G inactive
Cc1ccc(-c2n[nH]c(=S)n2C)cc1Cl	APOBEC3G inh 50 | APOBEC3G confirm 61 | UDG ctr A3G inactive
COc1ccc(/C=N/n2c(-c3n[nH]c4c3CCC4)n[nH]c2=S)cc1	APOBEC3G inh 40 | APOBEC3G confirm 74 | UDG ctr A3G inactive
Cc1ccc(CNC(=O)COc2cc(O)c3c(c2)OC(C)(C)CC3=O)cc1	none
CC(C)CCn1c(=O)c2ccccc2n2c(=S)[nH]nc12	APOBEC3G inh 46, PfM18AAP inh 29 | APOBEC3G confirm 86 | UDG ctr A3G inactive
O=C(NC(=S)NNC(=O)c1ccccc1[N+](=O)[O-])c1ccccc1	APOBEC3G inh 46 | APOBEC3G confirm 31 | UDG ctr A3G inactive
Cc1c(OC(C)C(=O)N2C[C@H]3C[C@@H](C2)c2cccc(=O)n2C3)ccc2c3c(c(=O)oc12)CCCC3 (stereo partly specified)	none
COc1ccc(C(C(=O)NC2CCCCC2)N(CC2CCCO2)C(=O)CCCC(=O)Nc2ccccn2)cc1 (stereo unspecified)	none
Cc1c(N2C(=O)/C(=C\c3ccccc3O)SC2=S)c(=O)n(-c2ccccc2)n1C	APOBEC3G inh 56 | APOBEC3G confirm 75 | UDG ctr A3G inactive
N#Cc1ccc2c(c1)nnn2-c1ccccc1	none (no result: PfM18AAP inh, SUMO HTRF inh)
CC(=O)c1ccc(NC(=O)c2ccc(NC(=O)c3ccco3)cc2)cc1	APOBEC3G inh 57 | APOBEC3G confirm 57 | UDG ctr A3G inactive
CCOC(=O)c1sc(=S)n(C)c1NC(=O)c1ccc(OC)cc1	APOBEC3G inh 53 | APOBEC3G confirm 59 | UDG ctr A3G inactive
COc1ccc(N2C(=O)CC(Sc3ncn[nH]3)C2=O)c(OC)c1 (stereo unspecified)	APOBEC3G inh 46 | APOBEC3G confirm active | UDG ctr A3G inactive
COCCN(C(=S)Nc1c(C)cccc1C)C(C)c1cccnc1 (stereo unspecified)	none
CC(C)c1ccc(/C=C/C(=O)O)cc1	none
Cc1cc(C)nc(SCc2nnc(SCc3ccc([N+](=O)[O-])cc3)n2Cc2ccco2)n1	none
CC(NC(=O)c1ccccc1Cl)C(=O)NCc1cccs1 (stereo unspecified)	none (no result: PfM18AAP inh, SUMO HTRF inh)
CCOC(=O)c1ccc(-c2c(C)cc3oc(=O)cc(-c4ccccc4)c3c2C)cc1	APOBEC3G inh 84 (no result: PfM18AAP inh, SUMO HTRF inh) | APOBEC3G confirm inactive
Cc1ccc(NNC(=O)c2ccno2)c(C)c1	APOBEC3G inh 46 | APOBEC3G confirm inactive | UDG ctr A3G inactive
Cc1cc(Nc2ccccc2)nc2cc(O)ccc12	none
CC(C)(C)n1nnnc1C(c1cccnc1)N(Cc1ccccc1)Cc1ccco1 (stereo unspecified)	APOBEC3G inh 41 | APOBEC3G confirm inactive
Cc1cccc(NC(=O)NNS(=O)(=O)c2ccc(F)cc2)c1	none
S=c1[nH]nc(-c2ccccn2)n1/N=C/c1ccc(Cl)c(Cl)c1	APOBEC3G inh 46 | APOBEC3G confirm 45 | UDG ctr A3G inactive
C=CCn1c(-c2cccc([N+](=O)[O-])c2)n[nH]c1=S	APOBEC3G inh 43 | APOBEC3G confirm 68 | UDG ctr A3G inactive
CCn1c(-c2ccc(Cl)cc2)n[nH]c1=S	APOBEC3G inh 54 | APOBEC3G confirm 80 | UDG ctr A3G inactive
CCn1c2ccccc2c2cc(NC(C)=O)ccc21	none
CCN1CCN(c2ccc(S(=O)(=O)N3CCCCC3)cc2NC(=O)Cc2ccc(Cl)c(Cl)c2)CC1	none (no result: PfM18AAP inh, SUMO HTRF inh)
